Test [1] is described as follows: S. cerevisiae growth inhibition in permissive medium (OD615), pilot counter-assay for S. cerevisiae lifespan shortening project, permissive growth control (AID 705;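 active = growth inhibition above 25% in both replicates, a cutoff set 3 SD above the mean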). The conditions noted are these: OD615, 24 h, at 10 µM, active compounds read high. In short, it runs like this: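 System: Engineered DeaD yeast | Buffer or medium: SC raffinose/galactose permissive medium | Incubation: Cells pre-grown 4 h, then 24 h compound exposure, 30 °C humidified | Measured by: Absorbance (optical density) at 615 nm | Read-out: Reduction in yeast growth (OD615)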

Test [2] is described as follows: S. cerevisiae growth inhibition in restrictive medium, OD615, pilot screen, restrictive growth control, yeast lifespan reduction project (AID 706;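 active = growth inhibition above a set limit, 3 SD over mean compound inhibition, in both replicates, cut at about 43% in these data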;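 also: modified DeaD lifespan yeast strain shifted to restrictive glucose medium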). The following applies: OD615, 48 h, at 10 µM, active compounds read high. In outline:
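Material: modified S. cerevisiae; Medium: glucose-based CSMM-D restrictive medium; Compound dosing: one concentration, 10 µM final, 0.25% DMSO; Incubation: 48 h compound exposure at 30 °C; Measured by: OD615.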

The nature of test [3]: doxorubicin toxicity protection in MRP-1 cells – H69AR cells, CellTiter-Glo, duplicate, MRP-1 activator project, pilot screen (AID 807).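 Also: compound pretreatment 18-22 h then 72 h combined with doxorubicin; 0% = doxorubicin alone and 100% = vehicle without doxorubicin.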 The conditions noted are these: H69AR viability with doxorubicin, CellTiter-Glo luminescence; at 10 µM; active compounds read high. For orientation: Cellular ATP, detected with luciferase, serves as a proxy for viable cell number.
The nature of test [4]: viability of PTEN-null HCT116 cells – cell-based, HCT116 clonal line, CellTiter-Glo, pilot screen (AID 824;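 active = viability at or below 27.92% in each of two runs, the all-compound median minus 4 SD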;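 also: 0% = 20 µM Hyamine control and 100% = vehicle cell control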). The following applies: HCT116 PTEN-deleted viability, 60 h, at 10 µM, active compounds read low.
Test [5] in a line: RAM pathway blockade in budding yeast – dse1pr::URA3 reporter, 5-FOA selection, pilot screen (AID 869;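 active = inhibition over a set limit, the all-compound mean plus 3 SD, in both replicate runs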;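 also: 0% = DMSO wells with no growth and 100% = 10 µM 1-NA-PP1 with full growth; RAM network block rescues cells from 5-FOA so hits raise OD615 growth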). The conditions noted are these: S. cerevisiae dse1pr::URA3 5-FOA growth, OD615, 2 d; at 10 µM; active compounds read high; strain carries analog-sensitive mutant Cbk1 kinase.
Test [6] in a line: RAM signaling pathway blockade in yeast – S. cerevisiae, Pdr1DBD-CYC8 efflux-inhibited sensitized strain, primary screen (AID 1298;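 active = RAM network inhibition above 8.4% in each of two replicates, 3 SD over the compound average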;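 also: 0% = DMSO untreated cells without growth and 100% = 10 µM 1-NA-PP1 full growth; higher means more yeast growth rescued from 5-FOA killing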). The following applies: S. cerevisiae cbk1-as DSE1-URA3 strain, 5-FOA growth OD615, 2 d; at 50 µM; active compounds read high.

Values without a mark were called inactive. Inconclusive results are not listed. Calls of active or inactive are those of the source.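 The calls were made as follows, unless noted: active = viability increase at or above a cutoff of the median across tested compounds plus 3 SD (cut at about 8.5% in these data, passing the limit was not always enough); inconclusive = some gains above the cutoff, reason not given; inactive = the rest.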

By viability is commonly meant a read-out of living cells in per cent, often relative to untreated cells. In general, inhibition refers to the change of the read-out against control, counted positive when it falls. As for `CCOC(=O)COc1cccc2c(=O)n(CC(=O)NCc3ccc4c(c3)OCO4)ccc12`, the results for the growth inhibition in test [1] and in test [2] were -18.3% and -15.8%, respectively. The viability increase in test [3] is -5.67%. In addition, in test [4], the viability was 27.3% (active). Further, the inhibition in test [5] is 3.72%. Moreover, the RAM network inhibition in test [6] was 6.61%.
Consider `COc1ccc(S(=O)(=O)N2CCC(C(=O)N3CCN(c4ccccc4OC)CC3)CC2)cc1`, for which the growth inhibition in test [1] is -8.7%; in test [2] it was -3.36%. Moreover, the viability increase in test [3] was -2.71%. Besides, the viability in test [4] is 86.8%. The inhibition in test [5] is -0.505%. In addition, the RAM network inhibition in test [6] was 0%.
With `C=CCn1c(SC(CCO)C(=O)NCc2ccco2)nc2sc3c(c2c1=O)CCC3` (stereo not given), the growth inhibition in test [1] was -8.84%; in test [2], 0.375%. Moreover, in test [3], the viability increase is -5.67%. In addition, the viability in test [4] was 84.7%. Also, in test [5], the inhibition is 1.2%. Moreover, the RAM network inhibition in test [6] was 5.12%.
Turning to `Cc1cc(NS(=O)(=O)c2ccccc2)cc(Cl)c1O`, the growth inhibition in test [1] is -22.9%; in test [2], 2.72%. For the same molecule, the viability increase in test [3] is -2.8%. The viability in test [4] was 86.2%. Besides, the inhibition in test [5] was 1.4%. In addition, the RAM network inhibition in test [6] was 2.58%.
With `CCOC(=O)c1cc2c(=O)n3ccccc3nc2n(CCOC)c1=NC(=O)c1ccncc1`, the figures for the growth inhibition in test [1] and in test [2] were -1.34% and -11.8%, respectively. Besides, the viability increase in test [3] was -5.7%. In test [4], the viability is 99.6%. Besides, the inhibition in test [5] is 0.96%. The RAM network inhibition in test [6] is 5.99%.
Turning to `Cc1cccc(-n2c(=O)[nH]c3c(C(N)=O)nc(-c4ccccc4Cl)nc32)c1`, the growth inhibition in test [1] is -7.62%; in test [2], -0.18%. The viability increase in test [3] was -7.67%. Also, in test [4], the viability is 11.7% (active). In test [5], the inhibition was 3.09%. In addition, the RAM network inhibition in test [6] was 3.41%.
Turning to `CCOCCCNC(=O)C(c1ccc(Cl)cc1)N1CCC2(CC1)OCCO2` (stereo not given), the growth inhibition in test [1] is -11.4%; in test [2] it was -20.9%. Besides, the viability increase in test [3] is -1.08%. Besides, the viability in test [4] was 98%. In addition, the inhibition in test [5] was 1.17%. Further, the RAM network inhibition in test [6] is 1.59%.
Consider `O=C(Nc1ccc(F)cc1)c1cc(S(=O)(=O)N2CCCCC2)cs1`, for which the growth inhibition in test [1] was -4.36%; in test [2], 5.66%. Also, the viability increase in test [3] is -2.46%. Besides, the viability in test [4] is 61.1%. Besides, the inhibition in test [5] was 2.75%. Besides, in test [6], the RAM network inhibition was -0.1%.
Take `CCc1c(C)sc(NC(=O)C2CCCCC2C(=O)O)c1C(N)=O` (stereo not given): the growth inhibition in test [1] was 15.1%; in test [2], 25.8%. Besides, the viability increase in test [3] was -4%. Moreover, the viability in test [4] is 101%. Besides, in test [5], the inhibition is 1.77%. For the same molecule, the RAM network inhibition in test [6] was 9.48%.
`COc1cc(NS(=O)(=O)c2ccc(NC(=O)COc3ccc(C)cc3)cc2)nc(OC)n1`: the growth inhibition in test [1] is -14.3%; in test [2], -7.79%. In addition, the viability increase in test [3] was -1.12%. The viability in test [4] is 102%. For the same molecule, in test [5], the inhibition is 1.73%. The RAM network inhibition in test [6] was 3.5%.
In the case of `CS(=O)(=O)N(CC(=O)N1CCCCCC1)c1cccc(Br)c1`, the growth inhibition is -9.19% in test [1] and -11.5% in test [2]. Also, in test [3], the viability increase is -2.75%. For the same molecule, the viability in test [4] is 94.5%. Also, the inhibition in test [5] is 1.21%. In addition, in test [6], the RAM network inhibition is 1.44%.
`CC(C)(Oc1ccc(Cl)cc1)C(=O)OCC(=O)N1CCCC1`: the figures for the growth inhibition in test [1] and in test [2] were -8.95% and -11%, respectively. Also, the viability increase in test [3] is -2.58%. Moreover, in test [4], the viability is 96.5%. In addition, the inhibition in test [5] is 0.455%. Further, the RAM network inhibition in test [6] is -1.13%.
As for `NS(=O)(=O)c1ccc(NC(=O)COC(=O)CCNC(=O)NC23CC4CC(CC(C4)C2)C3)cc1`, the results for the growth inhibition in test [1] and in test [2] were -10.4% and -4.2%, respectively. Moreover, the viability increase in test [3] is 0.2%. Further, the viability in test [4] is 98.6%. Moreover, in test [5], the inhibition is 0.55%. The RAM network inhibition in test [6] is 3.28%.
As for `COc1ccccc1C(=O)C(O)c1ccccc1OC` (stereo not given), the growth inhibition was -8.34% in test [1] and 0.335% in test [2]. For the same molecule, the viability increase in test [3] was 0.03%. Further, the viability in test [4] is 94.4%. In addition, in test [5], the inhibition is 0.755%. In test [6], the RAM network inhibition was 5.17%.
As for `COc1ccc(S(=O)(=O)N(CCc2ccccc2)CC(=O)N2CCOCC2)cc1`, the growth inhibition is -7.4% in test [1] and -6.06% in test [2]. Further, in test [3], the viability increase was -4.39%. Also, in test [4], the viability is 96.6%. Further, the inhibition in test [5] was 0.965%. Further, in test [6], the RAM network inhibition was -0.36%.
For the molecule `CCOC(=O)N1CCN(C(=O)c2ccc(CN(c3ccc(C)c(C)c3)S(C)(=O)=O)cc2)CC1`, the growth inhibition was -11.1% in test [1] and -1.85% in test [2]. Besides, the viability increase in test [3] is -2.96%. Besides, the viability in test [4] is 99.4%. Moreover, in test [5], the inhibition is 0.115%. Besides, the RAM network inhibition in test [6] is 5.73%.
`COc1ccc(NC(=O)c2oc3ccccc3c2C)c(OC)c1`: the values for the growth inhibition in test [1] and in test [2] were -7.12% and -1.27%, respectively. Moreover, the viability increase in test [3] was -3.83%. In addition, in test [4], the viability is 96.1%. In test [5], the inhibition is 0.97%. The RAM network inhibition in test [6] was 7.99%.
In the case of `c1coc(CNc2c3c(nc4ncnn24)CCCC3)c1`, the growth inhibition was 0.96% in test [1] and 6.76% in test [2]. In addition, the viability increase in test [3] is -1.88%. For the same molecule, in test [4], the viability was 93.1%. The inhibition in test [5] was -0.155%. Besides, the RAM network inhibition in test [6] is 1.39%.
In the case of `CCC(=O)Nc1sc2c(c1C#N)CC(C)(C)NC2(C)C`, the growth inhibition is -7.39% in test [1] and -4.29% in test [2]. Moreover, the viability increase in test [3] was 0.09%. In addition, the viability in test [4] was 100%. Besides, the inhibition in test [5] is 1.89%. Moreover, the RAM network inhibition in test [6] is 0.46%.
Turning to `Cc1ccc(C(=O)COC(=O)c2ccc(Br)o2)cc1C`, the growth inhibition in test [1] is -5.44%; in test [2], -2.75%. The viability increase in test [3] was 1.02%. For the same molecule, in test [4], the viability is 100%. Besides, the inhibition in test [5] is 2.77%. In test [6], the RAM network inhibition was 1.29%.

The record behind these values is PubChem BioAssay.
